Test results published in ChEMBL document CHEMBL2385029, “Cytotoxic activities of substituted 3-(3,4,5-trimethoxybenzylidene)-1,3-dihydroindol-2-ones and studies on their mechanisms of action” (Eur J Med Chem, 2013).
The source made the active and inactive calls. No cut-off for these calls is given here.

Legend:
[1] = Inhibition of nox4 expression in human B1647 cells at 10 uM after 24 hrs by Western blot analysis relative to control; assay type: functional
Procedure, shortened: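 B1647 cells treated 24 h at 10 µM. Lysates (40 µg protein per lane) run on 10% SDS-PAGE and transferred to nitrocellulose. Blots probed with anti-Nox4, with β-tubulin as loading control, and detected by chemiluminescence. Bands quantified by densitometry in arbitrary units relative to control; three independent experiments.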

[2] = Cytotoxicity against human breast cancer cells after 48 hrs; assay type: functional; conditions: Cancer cell lines
Procedure, shortened: (§1)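 NCI 60-cell panel, values averaged per subpanel. Compounds were dissolved in DMSO and first screened at a single 10⁻⁵ M dose. Active ones then went to five concentrations at ten-fold dilutions, top 10⁻⁴ M (10⁻³ M for some), with 48 h exposure.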

[3] = Cytotoxicity against human leukemia cells after 48 hrs; assay type: functional; conditions: Leukemia cell; for CC50: read-out: LC50 (the source's name)
[4] = Inhibition of bovine brain tubulin assembly after 20 mins
[5] = Cytotoxicity against human colon cancer cells after 48 hrs; assay type: functional; conditions: Cancer cell lines; procedure, shortened: as §1
[6] = Cytotoxicity against human CNS cancer cells after 48 hrs; assay type: functional; conditions: Cancer cell lines; procedure, shortened: as §1
[7] = Cytotoxicity against human ovarian cancer cells after 48 hrs; assay type: functional; conditions: Cancer cell lines; for CC50: read-out: LC50 (the source's name); procedure, shortened: as §1
[8] = Cytotoxicity against human renal cancer cells after 48 hrs; assay type: functional; conditions: Cancer cell lines
[9] = Cytotoxicity against human melanoma cells after 48 hrs; assay type: functional; conditions: Melanoma cell; for CC50: read-out: LC50 (the source's name)
[10] = Cytotoxicity against human prostate cancer cells after 48 hrs; assay type: functional; conditions: Cancer cell lines; for CC50: read-out: LC50 (the source's name); procedure, shortened: as §1
[11] = Cytotoxicity against human NSCLC cells after 48 hrs; assay type: functional; conditions: for CC50: read-out: LC50 (the source's name); procedure, shortened: as §1
B1647 = test: Cytotoxicity against human B1647 cells at 5 to 10 uM after 24 hrs by MTT assay; assay type: functional, cell-based
Procedure, shortened: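 B1647 human AML cells grown in IMDM with 5% human serum (37 °C, 5% CO2); 10⁶ cells per well in 1 mL exposed to 5 or 10 µM compound (DMSO) for 24 h. MTT 0.5 mg/mL added for 4 h at 37 °C, formazan dissolved overnight in 10% SDS/0.01 M HCl, A570 read. Four independent experiments.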

SMILES: c1ccc2c(c1)[I+]c1ccccc1-2 [DIPHENYLENEIODONIUM]
- fold change (FC) [1]: 0.73

SMILES: COc1cc(/C=C2\C(=O)N(Cc3ccc(Cl)cc3)c3ccccc32)cc(OC)c1OC
- GI50 [2]: 2.4 µM
- LC50 [2]: 95.5 µM
- TGI [2]: 12.9 µM
- GI50 [3]: 1.5 µM
- CC50 [3]: 50.1 µM
- IC50 [4]: > 20 µM
- GI50 [5]: 2.2 µM
- LC50 [5]: 14.4 µM
- GI50 [6]: 3.4 µM
- LC50 [6]: 46.8 µM
- TGI [6]: 15.1 µM
- GI50 [7]: 3.4 µM
- TGI [7]: 22.9 µM
- CC50 [7]: 51.3 µM
- GI50 [8]: 2.5 µM
- LC50 [8]: 43.6 µM
- GI50 [9]: 2.9 µM
- CC50 [9]: 26.9 µM
- GI50 [10]: 2.2 µM
- CC50 [10]: 33.1 µM
- GI50 [11]: 3.4 µM
- TGI [11]: 14.4 µM
- CC50 [11]: 56.2 µM
- Activity (B1647): Active

SMILES: COc1cc(/C=C2\C(=O)Nc3ccc(N(C)C)cc32)cc(OC)c1OC
- GI50 [2]: 2.1 µM
- TGI [2]: 37.1 µM
- GI50 [3]: 1.1 µM
- CC50 [3]: 81.3 µM
- IC50 [4]: > 20 µM
- GI50 [5]: 2.4 µM
- LC50 [5]: 81.3 µM
- TGI [5]: 34.7 µM
- GI50 [6]: 2.9 µM
- LC50 [6]: 81.3 µM
- TGI [6]: 25.1 µM
- GI50 [7]: 3.2 µM
- CC50 [7]: 81.3 µM
- GI50 [8]: 3.8 µM
- LC50 [8]: 83.2 µM
- GI50 [9]: 3.5 µM
- TGI [9]: 42.7 µM
- GI50 [10]: 2.5 µM
- TGI [10]: 43.6 µM
- GI50 [11]: 4.2 µM
- TGI [11]: 41.7 µM
- Activity (B1647): Active

SMILES: COc1cc(/C=C2\C(=O)Nc3c(Cl)ccc(Cl)c32)cc(OC)c1OC
- Activity (B1647): Active

SMILES: COc1cc(/C=C2\C(=O)N(C)c3ccc(Cl)cc32)cc(OC)c1OC
- GI50 [2]: 3.7 µM
- TGI [2]: 17.4 µM
- GI50 [3]: 2.3 µM
- TGI [3]: 14.4 µM
- CC50 [3]: 67.6 µM
- IC50 [4]: > 20 µM
- GI50 [5]: 4 µM
- LC50 [5]: 67.6 µM
- TGI [5]: 18.2 µM
- GI50 [6]: 4.3 µM
- LC50 [6]: 81.3 µM
- TGI [6]: 24.5 µM
- GI50 [7]: 5.9 µM
- TGI [7]: 36.3 µM
- CC50 [7]: 93.3 µM
- GI50 [8]: 4.7 µM
- LC50 [8]: 85.1 µM
- GI50 [9]: 5 µM
- CC50 [9]: 69.2 µM
- GI50 [10]: 3.2 µM
- TGI [10]: 11.2 µM
- GI50 [11]: 7.4 µM
- TGI [11]: 28.2 µM
- CC50 [11]: 85.1 µM

SMILES: COc1ccc(CN2C(=O)/C(=C\c3cc(OC)c(OC)c(OC)c3)c3ccccc32)cc1
- GI50 [2]: 2.3 µM
- LC50 [2]: 93.3 µM
- TGI [2]: 17.4 µM
- GI50 [3]: 2.2 µM
- TGI [3]: 27.5 µM
- IC50 [4]: > 20 µM
- GI50 [5]: 1.8 µM
- LC50 [5]: 8.3 µM
- GI50 [6]: 2.5 µM
- LC50 [6]: 26.3 µM
- TGI [6]: 10.5 µM
- GI50 [7]: 2.6 µM
- TGI [7]: 21.4 µM
- CC50 [7]: 67.6 µM
- GI50 [8]: 2 µM
- LC50 [8]: 45.7 µM
- GI50 [9]: 1.7 µM
- CC50 [9]: 19.5 µM
- GI50 [10]: 2.7 µM
- TGI [10]: 26.3 µM
- GI50 [11]: 2 µM
- CC50 [11]: 38.9 µM

SMILES: COc1cc(/C=C2/C(=O)N(C)c3ccc(O)cc32)cc(OC)c1OC
- GI50 [2]: 3.2 µM
- LC50 [2]: 61.7 µM
- TGI [2]: 15.1 µM
- GI50 [3]: 2.2 µM
- CC50 [3]: 81.3 µM
- IC50 [4]: > 20 µM
- GI50 [5]: 4.3 µM
- LC50 [5]: 47.9 µM
- TGI [5]: 18.2 µM
- GI50 [6]: 4.3 µM
- LC50 [6]: 53.7 µM
- GI50 [7]: 5.5 µM
- TGI [7]: 26.3 µM
- CC50 [7]: 79.4 µM
- GI50 [8]: 5.7 µM
- LC50 [8]: 70.8 µM
- TGI [8]: 22.4 µM
- GI50 [9]: 4.9 µM
- TGI [9]: 16.2 µM
- CC50 [9]: 43.6 µM
- GI50 [10]: 2.8 µM
- CC50 [10]: 22.9 µM
- GI50 [11]: 6.3 µM
- TGI [11]: 24.6 µM
- CC50 [11]: 77.6 µM

SMILES: COc1ccc2c(c1)/C(=C\c1cc(OC)c(OC)c(OC)c1)C(=O)N2C
- GI50 [2]: 2.7 µM
- GI50 [3]: 1.4 µM
- CC50 [3]: 87.1 µM
- IC50 [4]: > 20 µM
- GI50 [5]: 2.6 µM
- LC50 [5]: 63.1 µM
- TGI [5]: 16.6 µM
- GI50 [6]: 2.4 µM
- TGI [6]: 14.1 µM
- GI50 [7]: 3.5 µM
- TGI [7]: 28.2 µM
- GI50 [8]: 3.2 µM
- GI50 [9]: 3.1 µM
- CC50 [9]: 85.1 µM
- GI50 [10]: 2.6 µM
- GI50 [11]: 3.7 µM
- TGI [11]: 46.8 µM
- CC50 [11]: 83.2 µM

SMILES: CC[C@]1(O)C[C@H]2CN(CCc3c([nH]c4ccccc34)[C@@](C(=O)OC)(c3cc4c(cc3OC)N(C=O)[C@H]3[C@@](O)(C(=O)OC)[C@H](OC(C)=O)[C@]5(CC)C=CCN6CC[C@]43[C@@H]65)C2)C1 [VINCRISTINE]
- CC50 [3]: 631 µM
- CC50 [7]: 316 µM
- CC50 [10]: 316 µM

SMILES: COc1cc(/C=C2\C(=O)Nc3cc(Cl)ccc32)cc(OC)c1OC
- GI50 [2]: 0.8 µM
- LC50 [2]: 31.6 µM
- GI50 [3]: 0.5 µM
- CC50 [3]: 56.2 µM
- IC50 [4]: 15 µM
- GI50 [5]: 0.8 µM
- LC50 [5]: 22.9 µM
- GI50 [6]: 1.6 µM
- LC50 [6]: 18.6 µM
- GI50 [7]: 1.9 µM
- CC50 [7]: 17.4 µM
- GI50 [8]: 1.6 µM
- LC50 [8]: 14.1 µM
- GI50 [9]: 1.9 µM
- CC50 [9]: 19 µM
- GI50 [10]: 1.5 µM
- CC50 [10]: 17 µM
- GI50 [11]: 2 µM
- CC50 [11]: 29.5 µM

SMILES: COc1ccc(CN2C(=O)/C(=C/c3cc(OC)c(OC)c(OC)c3)c3cc(OC)ccc32)cc1
- GI50 [2]: 2.6 µM
- LC50 [2]: 79.4 µM
- TGI [2]: 13.8 µM
- GI50 [3]: 2.7 µM
- TGI [3]: 27.5 µM
- IC50 [4]: > 20 µM
- GI50 [5]: 1.9 µM
- LC50 [5]: 7.9 µM
- GI50 [6]: 2.2 µM
- LC50 [6]: 33.9 µM
- GI50 [7]: 2.4 µM
- CC50 [7]: 50.1 µM
- GI50 [8]: 2.4 µM
- LC50 [8]: 28.8 µM
- GI50 [9]: 2.1 µM
- CC50 [9]: 23.4 µM
- GI50 [10]: 3.2 µM
- TGI [10]: 14.1 µM
- CC50 [10]: 83.2 µM
- GI50 [11]: 2.3 µM
- TGI [11]: 11.2 µM
- CC50 [11]: 33.1 µM

SMILES: COc1cc(/C=C2\C(=O)Nc3cc(OC(F)(F)F)ccc32)cc(OC)c1OC
- GI50 [2]: 2.1 µM
- LC50 [2]: 60.3 µM
- GI50 [3]: 2.3 µM
- TGI [3]: 27.5 µM
- IC50 [4]: > 20 µM
- GI50 [5]: 2.8 µM
- LC50 [5]: 37.1 µM
- TGI [5]: 10.2 µM
- GI50 [6]: 2.6 µM
- LC50 [6]: 33.9 µM
- GI50 [7]: 2.9 µM
- TGI [7]: 11.2 µM
- CC50 [7]: 49 µM
- GI50 [8]: 3.3 µM
- LC50 [8]: 34.7 µM
- TGI [8]: 12.6 µM
- GI50 [9]: 2.6 µM
- TGI [9]: 10.7 µM
- CC50 [9]: 44.7 µM
- GI50 [10]: 4.6 µM
- TGI [10]: 29.5 µM
- CC50 [10]: 83.2 µM
- GI50 [11]: 2.9 µM
- TGI [11]: 14.1 µM
- CC50 [11]: 51.3 µM

SMILES: COc1ccc(OC)c2c1NC(=O)/C2=C\c1cc(OC)c(OC)c(OC)c1
- GI50 [2]: 2.2 µM
- LC50 [2]: 64.6 µM
- GI50 [3]: 2.6 µM
- TGI [3]: 14.1 µM
- CC50 [3]: 79.4 µM
- IC50 [4]: > 20 µM
- GI50 [5]: 4 µM
- LC50 [5]: 41.7 µM
- TGI [5]: 15.5 µM
- GI50 [6]: 5.5 µM
- LC50 [6]: 54.9 µM
- TGI [6]: 20.4 µM
- GI50 [7]: 4.6 µM
- TGI [7]: 23.4 µM
- CC50 [7]: 77.6 µM
- GI50 [8]: 4.5 µM
- LC50 [8]: 54.9 µM
- TGI [8]: 18.6 µM
- GI50 [9]: 5.2 µM
- TGI [9]: 18.6 µM
- CC50 [9]: 44.7 µM
- GI50 [10]: 4.3 µM
- TGI [10]: 22.9 µM
- CC50 [10]: 58.9 µM
- GI50 [11]: 7.1 µM
- TGI [11]: 25.1 µM
- CC50 [11]: 74.1 µM
